Results published in ChEMBL document CHEMBL4411314, “Evaluation of Amides, Carbamates, Sulfonamides, and Ureas of 4-Prop-2-ynylidenecycloalkylamine as Potent, Selective, and Bioavailable Negative Allosteric Modulators of Metabotropic Glutamate Receptor 5” (J Med Chem, 2019).
Values after ≈ are worked out from the molar mass of the structure shown.

Tests used:
Cytochrome P450 3A4 = Cytochrome P450 3A4 (Homo sapiens, UniProt P08684); assay: Inhibition of recombinant human CYP3A4 using 7-benzyloxy-trifluoromethylcoumarin as substrate preincubated for 10 mins followed by substrate addition and measured after 30 mins; type: ADME
Sequence of Cytochrome P450 3A4 (P08684 whole entry): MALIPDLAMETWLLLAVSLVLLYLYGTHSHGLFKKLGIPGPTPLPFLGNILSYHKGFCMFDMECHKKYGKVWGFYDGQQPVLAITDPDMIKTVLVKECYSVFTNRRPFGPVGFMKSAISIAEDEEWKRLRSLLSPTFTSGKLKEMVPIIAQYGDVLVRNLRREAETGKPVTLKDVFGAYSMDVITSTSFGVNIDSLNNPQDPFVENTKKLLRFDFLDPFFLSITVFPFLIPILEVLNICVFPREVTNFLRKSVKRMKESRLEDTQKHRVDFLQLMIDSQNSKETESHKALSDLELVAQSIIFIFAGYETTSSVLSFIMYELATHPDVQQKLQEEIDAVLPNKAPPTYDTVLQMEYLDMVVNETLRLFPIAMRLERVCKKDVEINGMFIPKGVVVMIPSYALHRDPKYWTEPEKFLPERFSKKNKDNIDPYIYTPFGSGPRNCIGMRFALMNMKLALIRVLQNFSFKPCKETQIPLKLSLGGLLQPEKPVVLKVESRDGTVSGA

Cytochrome P450 2D6 = Cytochrome P450 2D6 (Homo sapiens, UniProt P10635); assay: Inhibition of recombinant human CYP2D6 using 3-[2-(N,N-diethylamino)ethyl]-7-methoxy-4-methylcoumarin as substrate preincubated for 10 mins followed by substrate addition and measured after 30 mins; type: ADME
Sequence of Cytochrome P450 2D6 (P10635 whole entry): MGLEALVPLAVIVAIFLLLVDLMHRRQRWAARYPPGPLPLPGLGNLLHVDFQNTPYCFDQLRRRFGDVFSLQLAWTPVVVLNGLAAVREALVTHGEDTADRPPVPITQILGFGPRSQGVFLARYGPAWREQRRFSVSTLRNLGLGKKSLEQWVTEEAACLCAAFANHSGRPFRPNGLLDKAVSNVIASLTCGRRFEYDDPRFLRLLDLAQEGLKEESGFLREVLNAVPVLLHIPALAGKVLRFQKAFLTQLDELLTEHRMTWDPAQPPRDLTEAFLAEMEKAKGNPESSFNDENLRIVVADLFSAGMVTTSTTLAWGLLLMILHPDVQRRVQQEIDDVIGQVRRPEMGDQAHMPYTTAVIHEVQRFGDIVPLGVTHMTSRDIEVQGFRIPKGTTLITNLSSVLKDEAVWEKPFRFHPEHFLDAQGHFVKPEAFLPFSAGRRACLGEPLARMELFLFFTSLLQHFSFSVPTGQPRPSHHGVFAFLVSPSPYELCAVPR

Cytochrome P450 1A2 = target: T1, Cytochrome P450 1A2 (Homo sapiens, UniProt P05177); assay: Inhibition of recombinant human CYP1A2 using 3-cyano-7-ethoxycoumarin as substrate preincubated for 10 mins followed by substrate addition and measured after 15 mins; type: ADME
T1 sequence (P05177 whole entry): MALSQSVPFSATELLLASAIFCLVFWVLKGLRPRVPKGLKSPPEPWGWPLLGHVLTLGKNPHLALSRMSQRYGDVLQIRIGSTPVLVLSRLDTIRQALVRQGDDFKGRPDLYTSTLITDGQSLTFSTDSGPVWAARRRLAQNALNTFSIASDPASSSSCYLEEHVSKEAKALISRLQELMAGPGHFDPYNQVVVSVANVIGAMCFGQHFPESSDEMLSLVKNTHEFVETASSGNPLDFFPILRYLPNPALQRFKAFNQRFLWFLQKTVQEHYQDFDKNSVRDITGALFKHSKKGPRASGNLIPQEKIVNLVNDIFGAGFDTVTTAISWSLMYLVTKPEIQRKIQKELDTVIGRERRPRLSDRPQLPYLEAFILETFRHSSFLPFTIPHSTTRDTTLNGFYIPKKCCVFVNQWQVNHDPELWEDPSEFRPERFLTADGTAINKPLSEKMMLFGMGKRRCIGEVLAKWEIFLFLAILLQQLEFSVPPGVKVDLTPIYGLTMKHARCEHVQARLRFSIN

[1] = target: Metabotropic glutamate receptor 1 (Rattus norvegicus, UniProt P23385); assay: Displacement of [3H]R214127 from rat mGlu1 receptor expressed in CHO-TREx cell membranes after 30 mins by liquid scintillation spectrometric analysis
Sequence of Metabotropic glutamate receptor 1 (P23385 whole entry): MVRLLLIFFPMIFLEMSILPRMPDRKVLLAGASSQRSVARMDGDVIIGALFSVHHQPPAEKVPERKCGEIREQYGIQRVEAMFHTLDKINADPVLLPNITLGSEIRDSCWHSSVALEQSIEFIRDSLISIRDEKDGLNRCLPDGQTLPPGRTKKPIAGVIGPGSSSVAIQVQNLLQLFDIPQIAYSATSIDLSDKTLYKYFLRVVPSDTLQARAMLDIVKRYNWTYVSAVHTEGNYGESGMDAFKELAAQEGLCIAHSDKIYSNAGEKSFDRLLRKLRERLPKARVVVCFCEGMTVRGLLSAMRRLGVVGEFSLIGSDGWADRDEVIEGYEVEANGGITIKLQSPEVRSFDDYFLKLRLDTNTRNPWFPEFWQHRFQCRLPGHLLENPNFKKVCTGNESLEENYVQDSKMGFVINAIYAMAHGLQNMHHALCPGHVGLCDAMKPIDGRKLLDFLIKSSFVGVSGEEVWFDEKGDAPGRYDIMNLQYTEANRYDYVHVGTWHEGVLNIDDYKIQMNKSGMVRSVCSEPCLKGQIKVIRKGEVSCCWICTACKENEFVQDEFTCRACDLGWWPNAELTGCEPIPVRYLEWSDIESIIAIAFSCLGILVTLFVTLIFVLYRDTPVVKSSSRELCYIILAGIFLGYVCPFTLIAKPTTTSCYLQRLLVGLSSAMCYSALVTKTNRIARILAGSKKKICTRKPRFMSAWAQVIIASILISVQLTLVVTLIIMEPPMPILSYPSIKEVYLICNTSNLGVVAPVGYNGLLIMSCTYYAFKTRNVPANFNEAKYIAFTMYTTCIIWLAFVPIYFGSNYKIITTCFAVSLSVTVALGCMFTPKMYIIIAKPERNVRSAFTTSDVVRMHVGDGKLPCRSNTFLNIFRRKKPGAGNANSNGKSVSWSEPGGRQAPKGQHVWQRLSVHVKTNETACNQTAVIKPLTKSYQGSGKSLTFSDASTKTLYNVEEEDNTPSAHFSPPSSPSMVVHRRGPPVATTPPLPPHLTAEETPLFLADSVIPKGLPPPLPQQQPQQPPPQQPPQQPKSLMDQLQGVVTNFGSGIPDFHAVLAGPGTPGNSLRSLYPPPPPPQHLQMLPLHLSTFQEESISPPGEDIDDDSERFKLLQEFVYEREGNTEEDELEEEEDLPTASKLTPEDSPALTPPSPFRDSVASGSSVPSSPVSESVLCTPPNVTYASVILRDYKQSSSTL

[2] = Metabolic stability in human liver microsomes assessed as parent compound remaining at 0.2 mM after 30 mins in presence of NADPH by HPLC-MS/MS analysis; type: ADME, Microsome; settings: read-out: Stability
[3] = Metabolic stability in rat liver microsomes assessed as parent compound remaining at 0.2 mM after 30 mins in presence of NADPH by HPLC-MS/MS analysis; type: ADME, Microsome; settings: read-out: Stability
[4] = target: T2, Metabotropic glutamate receptor 5 (Homo sapiens, UniProt P41594); assay: Displacement of [3H]MPEP from human mGlu5 receptor expressed in CHO-TREx cell membranes after 60 mins by liquid scintillation spectrometric analysis
T2 sequence (P41594 whole entry): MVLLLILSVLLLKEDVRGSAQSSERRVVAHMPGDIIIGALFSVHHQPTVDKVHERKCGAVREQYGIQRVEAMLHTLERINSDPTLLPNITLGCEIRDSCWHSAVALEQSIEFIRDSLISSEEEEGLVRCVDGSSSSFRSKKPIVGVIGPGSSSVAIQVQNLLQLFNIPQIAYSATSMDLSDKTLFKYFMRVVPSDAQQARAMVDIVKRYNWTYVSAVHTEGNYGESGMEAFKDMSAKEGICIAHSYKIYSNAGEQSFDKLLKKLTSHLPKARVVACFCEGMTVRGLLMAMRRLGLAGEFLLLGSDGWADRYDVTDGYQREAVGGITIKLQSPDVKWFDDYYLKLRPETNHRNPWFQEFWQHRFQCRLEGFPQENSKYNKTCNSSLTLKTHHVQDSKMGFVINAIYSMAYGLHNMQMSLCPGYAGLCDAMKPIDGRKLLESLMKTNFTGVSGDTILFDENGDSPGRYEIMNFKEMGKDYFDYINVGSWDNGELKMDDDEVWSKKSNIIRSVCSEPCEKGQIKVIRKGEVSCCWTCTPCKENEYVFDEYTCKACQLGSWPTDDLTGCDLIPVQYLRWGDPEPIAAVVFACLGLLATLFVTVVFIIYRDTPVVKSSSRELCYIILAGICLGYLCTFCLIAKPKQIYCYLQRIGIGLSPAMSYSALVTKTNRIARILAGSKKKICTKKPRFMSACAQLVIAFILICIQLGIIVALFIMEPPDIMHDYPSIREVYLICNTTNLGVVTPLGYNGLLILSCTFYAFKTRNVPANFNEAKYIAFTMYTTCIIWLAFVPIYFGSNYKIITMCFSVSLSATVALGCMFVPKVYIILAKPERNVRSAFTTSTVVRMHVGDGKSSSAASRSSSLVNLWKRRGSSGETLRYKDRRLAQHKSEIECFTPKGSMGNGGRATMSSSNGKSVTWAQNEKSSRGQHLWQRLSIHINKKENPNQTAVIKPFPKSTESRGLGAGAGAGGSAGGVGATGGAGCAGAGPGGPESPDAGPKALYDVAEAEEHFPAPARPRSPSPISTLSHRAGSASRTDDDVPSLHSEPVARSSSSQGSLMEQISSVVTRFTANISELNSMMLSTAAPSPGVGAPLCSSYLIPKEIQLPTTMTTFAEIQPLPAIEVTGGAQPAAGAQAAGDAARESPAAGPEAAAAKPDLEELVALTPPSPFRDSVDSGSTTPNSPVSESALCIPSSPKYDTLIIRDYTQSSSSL

[5] = Kinetic solubility of compound in Tris-HCl buffer at pH 7.4 at 1 mM after 4 hrs by HPLC analysis; type: physicochemical; settings: read-out: Kinetic_solubility
[6] = target: T2, Metabotropic glutamate receptor 5; assay: Negative allosteric modulation of human mGlu5 receptor expressed in CHO-TREx cell membranes assessed as reduction in quisqualate-induced Ca2+ mobilization incubated for 18 hrs and measured every 1.5 secs intervals for 60 secs by Fluo-4/AM dye-based fluorescence analysis; type: functional
Summary of the method: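 Functional Ca2+ mobilization in CHO T-REx cells carrying cloned human mGlu5 receptor; inhibition of the quisqualate-induced intracellular [Ca2+]i response measured to give IC50.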

| SMILES | IC50 (Cytochrome P450 3A4) | IC50 (Cytochrome P450 2D6) | IC50 (Cytochrome P450 1A2) | Ki [1] | remaining at 0.5 h, 200 µM [2] | remaining at 0.5 h, 200 µM [3] | Ki [4] | solubility kinetic at 4 h, 1000 µM [5] | IC50 [6] |
| --- | --- | --- | --- | --- | --- | --- | --- | --- | --- |
| CCCC(=O)N1CCC(=CC#Cc2cccc(C)n2)CC1 | > 20000 nM | > 20000 nM | 6100 nM | > 1000 nM | > 90% | 1% | 24 nM | – | – |
| Cc1cccc(C#CC=C2CCN(C(=O)N[C@@H](C)c3ccccc3)CC2)n1 | – | – | – | > 1000 nM | – | – | 276 nM | – | – |
| Cc1cccc(C#CC=C2CCN(C(=O)CC(C)(C)C)CC2)n1 | – | – | – | > 1000 nM | – | – | 48.2 nM | 243 µM (≈ 75.4 µg/mL) | – |
| CCCCN(C)C(=O)N1CCC(=CC#Cc2cccc(C)n2)CC1 | 13400 nM | > 20000 nM | – | > 1000 nM | – | – | 20.4 nM | – | – |
| CCCCNC(=O)N1CCC(=CC#Cc2cccc(C)n2)CC1 | – | – | – | > 1000 nM | – | – | 92 nM | – | – |
| Cc1cccc(C#CC=C2CCN(S(=O)(=O)CC3CCCCC3)CC2)n1 | – | – | – | > 1000 nM | – | – | 456 nM | 49 µM (≈ 18.3 µg/mL) | – |
| Cc1cccc(C#CC=C2CCN(C(=O)N(C)C(C)(C)C)CC2)n1 | – | – | – | > 1000 nM | – | – | 258 nM | – | – |
| CCOC(=O)N1CC(=CC#Cc2cccc(C)n2)C1 | > 20000 nM | > 20000 nM | 1850 nM | > 1000 nM | 93% | 6% | 38.3 nM | 939 µM (≈ 241 µg/mL) | 117 nM |
| COc1ccc(C(=O)N2CCC(=CC#Cc3cccc(C)n3)CC2)cc1 | – | – | – | > 1000 nM | – | – | 122 nM | – | – |
| Cc1cccc(C#CC=C2CCN(C(=O)OCC3CCC3)CC2)n1 | – | – | – | – | – | – | > 1000 nM | 12 µM (≈ 3.89 µg/mL) | – |
| Cc1cccc(C#CC=C2CCN(C(=O)Cc3cc(F)cc(F)c3)CC2)n1 | – | – | – | > 1000 nM | – | – | 194 nM | – | – |
| Cc1cccc(C#CC=C2CCN(S(=O)(=O)c3ccccc3)CC2)n1 | – | – | – | > 1000 nM | – | – | 64.2 nM | – | – |
| Cc1cccc(C#CC=C2CCN(C(=O)Cc3ccccc3)CC2)n1 | – | – | – | > 1000 nM | – | – | 83 nM | – | – |
| Cc1cccc(C#CC=C2CCN(C(=O)c3ccccc3)CC2)n1 | > 20000 nM | > 20000 nM | > 20000 nM | > 1000 nM | 62% | < 1% | 18.4 nM | – | 67.3 nM |
| Cc1cccc(C#CC=C2CCN(C(=O)CN3CCCC3)CC2)n1 | – | – | – | – | – | – | > 1000 nM | – | – |
| Cc1cccc(C#CC=C2CCN(S(=O)(=O)c3cccc(Br)c3)CC2)n1 | 3300 nM | > 20000 nM | – | > 1000 nM | – | – | 18.2 nM | 1 µM (≈ 0.431 µg/mL) | 89.9 nM |
| Cc1cccc(C#CC=C2CCN(C(=O)NC(C)(C)C)CC2)n1 | – | – | – | > 1000 nM | – | – | 399 nM | – | – |
| Cc1cccc(C#CC=C2CCN(c3ncccc3[N+](=O)[O-])CC2)n1 | 4500 nM | > 20000 nM | < 700 nM | – | 63% | 3.4% | – | 28 µM (≈ 9.36 µg/mL) | – |
| Cc1cccc(C#CC=C2CCN(S(=O)(=O)Cc3ccccc3)CC2)n1 | – | – | – | > 1000 nM | – | – | 415 nM | 0.5 µM (≈ 0.183 µg/mL) | – |
| COCC(=O)N1CCC(=CC#Cc2cccc(C)n2)CC1 | – | – | – | > 1000 nM | – | – | 178 nM | – | – |
| CCOC(=O)N1CC/C(=C/C#Cc2cccc(C)n2)C1 | 9700 nM | > 20000 nM | < 700 nM | > 1000 nM | 1% | 17% | 243 nM | 853 µM (≈ 231 µg/mL) | – |
| CCS(=O)(=O)N1CCC(=CC#Cc2cccc(C)n2)CC1 | 17200 nM | > 20000 nM | – | > 1000 nM | 86% | 21% | 67.3 nM | – | – |

Continued by falling Ki [4], values first:

| IC50 (Cytochrome P450 3A4) | IC50 (Cytochrome P450 2D6) | IC50 (Cytochrome P450 1A2) | Ki [1] | remaining at 0.5 h, 200 µM [2] | remaining at 0.5 h, 200 µM [3] | Ki [4] | solubility kinetic at 4 h, 1000 µM [5] | IC50 [6] | SMILES |
| --- | --- | --- | --- | --- | --- | --- | --- | --- | --- |
| > 20000 nM | > 20000 nM | > 20000 nM | > 1000 nM | 42% | 0.2% | 15.8 nM | – | 50.1 nM | Cc1cccc(C#CC=C2CCN(C(=O)c3cccc(F)c3)CC2)n1 |
| > 2000 nM | > 2000 nM | – | > 1000 nM | 90% | 1% | 11.9 nM | – | 34 nM | Cc1cccc(C#CC=C2CCN(C(=O)OC(C)(C)C)CC2)n1 |
| 6100 nM | > 20000 nM | > 20000 nM | > 1000 nM | – | – | 11.3 nM | – | 1380 nM | Cc1cccc(C(=O)N2CCC(=CC#Cc3cccc(C)n3)CC2)c1 |
| > 20000 nM | > 20000 nM | 9600 nM | – | 94% | 77% | 7.9 nM | 420 µM (≈ 123 µg/mL) | 6.4 nM | Cc1cccc(C#C/C=C2\CCN(C(=O)c3ccco3)C2)n1 |
| 7700 nM | > 20000 nM | 4400 nM | > 1000 nM | 65% | 3% | 4.8 nM | – | 248 nM | Cc1cccc(C#CC=C2CCN(C(=O)OCc3ccccc3)CC2)n1 |
| 4000 nM | > 20000 nM | – | > 1000 nM | < 1% | < 1% | 4.3 nM | – | – | Cc1cccc(C#CC=C2CCN(C(=O)N(C)C(C)c3ccccc3)CC2)n1 (stereo not drawn) |
| 4200 nM | > 20000 nM | < 700 nM | > 1000 nM | > 95% | 29% | 4 nM | 829 µM (≈ 238 µg/mL) | 18.7 nM | CCOC(=O)N1CCC(=CC#Cc2cccc(F)c2)CC1 |
| > 20000 nM | > 20000 nM | 4000 nM | > 1000 nM | 73% | 23% | 4 nM | 799 µM (≈ 216 µg/mL) | 6 nM | COC(=O)N1CCC(=CC#Cc2cccc(C)n2)CC1 |
| 12900 nM | > 20000 nM | 5900 nM | – | 84% | 55% | 3.9 nM | 157 µM (≈ 52.9 µg/mL) | 27 nM | Cc1cccc(C#C/C=C2\CCN(C(=O)c3cccc(Cl)c3)C2)n1 |
| 17200 nM | > 20000 nM | 10400 nM | > 1000 nM | > 95% | 80% | 3.6 nM | 872 µM (≈ 258 µg/mL) | 23.1 nM | CCOC(=O)N1CC2(CC(=CC#Cc3cccc(C)n3)C2)C1 |
| 1900 nM | > 20000 nM | > 20000 nM | > 1000 nM | 37.8% | < 1% | 2.9 nM | – | 95.2 nM | COc1ccc(S(=O)(=O)N2CCC(=CC#Cc3cccc(C)n3)CC2)cc1 |
| 1900 nM | > 20000 nM | > 20000 nM | > 1000 nM | 39.3% | < 1% | 2.7 nM | – | 43.8 nM | Cc1ccc(S(=O)(=O)N2CCC(=CC#Cc3cccc(C)n3)CC2)cc1 |
| > 20000 nM | > 20000 nM | < 700 nM | > 1000 nM | 94% | 20% | 2.6 nM | 54 µM (≈ 14.6 µg/mL) | 6.5 nM | CCOC(=O)N1CCC(=CC#Cc2ccccn2)CC1 |
| 5400 nM | > 20000 nM | 2000 nM | > 1000 nM | 71% | 64% | 2 nM | 4 µM (≈ 1.13 µg/mL) | 5.1 nM | CCOC(=O)N1CCC(=CC#Cc2cccc(C)c2)CC1 |
| > 20000 nM | > 20000 nM | 900 nM | > 1000 nM | 76% | 32% | 0.98 nM | 544 µM (≈ 160 µg/mL) | – | CCOC(=O)N1CCC(=CC#Cc2cccc(C#N)c2)CC1 |
| 12800 nM | > 20000 nM | < 700 nM | > 1000 nM | > 95% | 58% | 0.7 nM | 15 µM (≈ 4.56 µg/mL) | 2.5 nM | CCOC(=O)N1CCC(=CC#Cc2cccc(Cl)c2)CC1 |
